In ChEMBL document CHEMBL5038590, “Discovery of G Protein-Biased Ligands against 5-HT7R” (J Med Chem, 2021):

Columns and labels:
[1] = MRTinfinity in ICR mouse plasma at 10 mg/kg, ip measured upto 8 hrs by LC-MS/MS analysis; type: ADME, organism-based
In short: (§1)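 Male ICR mice, 7–8 weeks, 30 ± 5 g; single dose 1 mg/kg iv or 10 mg/kg ip (n = 4 each). Carotid artery blood at 0, 0.08 (iv only), 0.25, 0.5, 1, 2, 4, 6, 8 h. Plasma precipitated with acetonitrile containing internal standard, quantified by LC–MS/MS. Parameters by non-compartmental analysis; AUClast by trapezoidal rule; values mean ± SD.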

[2] = Volume of distribution in steady state in ICR mouse plasma at 1 mg/kg, iv measured upto 8 hrs by LC-MS/MS analysis; type: ADME, organism-based; settings: read-out: Vdss; in short: as §1
[3] = molecular target: T1, 5-hydroxytryptamine receptor 7 (Homo sapiens, UniProt P34969); assay: Displacement of [3H] D-lysergic acid diethylamide from 5-HT7R (unknown origin) transfected in HEK293 cells incubated for 1.5 hrs by microbeta scintillation counter analysis; type: cell-based; settings: read-out: Ki
T1 sequence (P34969 whole entry): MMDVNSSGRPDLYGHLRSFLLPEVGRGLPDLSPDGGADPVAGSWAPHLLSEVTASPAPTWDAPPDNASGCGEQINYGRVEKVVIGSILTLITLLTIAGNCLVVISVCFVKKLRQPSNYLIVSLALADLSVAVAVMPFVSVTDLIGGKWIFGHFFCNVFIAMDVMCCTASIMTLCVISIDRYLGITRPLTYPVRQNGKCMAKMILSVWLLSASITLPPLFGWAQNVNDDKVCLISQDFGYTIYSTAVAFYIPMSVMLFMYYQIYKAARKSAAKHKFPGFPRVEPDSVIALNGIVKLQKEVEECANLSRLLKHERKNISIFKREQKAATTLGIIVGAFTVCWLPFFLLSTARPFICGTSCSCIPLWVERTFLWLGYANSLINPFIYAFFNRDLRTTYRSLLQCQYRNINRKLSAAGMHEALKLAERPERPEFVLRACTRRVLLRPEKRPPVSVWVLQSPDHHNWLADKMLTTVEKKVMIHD

[4] = Half life in ICR mouse plasma at 10 mg/kg, ip measured upto 8 hrs by LC-MS/MS; type: ADME, organism-based; in short: as §1
[5] = Cmax in ICR mouse plasma at 10 mg/kg, ip measured upto 8 hrs by LC-MS/MS analysis; type: ADME, organism-based; parameters: route intraperitoneal, dose 10 mg/kg, time <=8; in short: as §1
[6] = molecular target: T1, 5-hydroxytryptamine receptor 7
[7] = molecular target: 5-hydroxytryptamine receptor 1B (Homo sapiens, UniProt P28222); assay: Binding affinity to 5-HT1BR (unknown origin)
Sequence of 5-hydroxytryptamine receptor 1B (P28222 whole entry): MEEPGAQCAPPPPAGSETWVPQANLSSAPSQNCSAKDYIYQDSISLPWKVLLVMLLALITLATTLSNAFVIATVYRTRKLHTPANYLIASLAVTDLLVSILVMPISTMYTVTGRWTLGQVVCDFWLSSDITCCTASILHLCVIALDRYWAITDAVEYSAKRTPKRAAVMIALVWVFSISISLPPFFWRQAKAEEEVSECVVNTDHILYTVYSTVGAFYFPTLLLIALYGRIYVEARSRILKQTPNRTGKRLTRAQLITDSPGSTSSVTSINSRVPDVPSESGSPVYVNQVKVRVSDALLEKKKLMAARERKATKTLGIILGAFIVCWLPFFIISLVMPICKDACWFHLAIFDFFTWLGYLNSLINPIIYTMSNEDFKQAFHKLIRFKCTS
In short: (§2)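 Run by the NIMH Psychoactive Drug Screening Program as competition radioligand binding on crude membranes of cells expressing the recombinant receptor. Eleven dilutions (0.05 nM–50 μM, prepared at 5× assay concentration) were made in 50 mM Tris-HCl, 10 mM MgCl₂, 1 mM EDTA, pH 7.4. Incubation was 1.5 h at rt in the dark, followed by GF/B filtration (0.3% PEI) and scintillation counting. IC₅₀ was converted to Ki; at least triplicate.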

[8] = molecular target: T2, 5-hydroxytryptamine receptor 3A (Homo sapiens, UniProt P46098); assay: Binding affinity to 5-HT3R (unknown origin); in short: as §2
T2 sequence (P46098 whole entry): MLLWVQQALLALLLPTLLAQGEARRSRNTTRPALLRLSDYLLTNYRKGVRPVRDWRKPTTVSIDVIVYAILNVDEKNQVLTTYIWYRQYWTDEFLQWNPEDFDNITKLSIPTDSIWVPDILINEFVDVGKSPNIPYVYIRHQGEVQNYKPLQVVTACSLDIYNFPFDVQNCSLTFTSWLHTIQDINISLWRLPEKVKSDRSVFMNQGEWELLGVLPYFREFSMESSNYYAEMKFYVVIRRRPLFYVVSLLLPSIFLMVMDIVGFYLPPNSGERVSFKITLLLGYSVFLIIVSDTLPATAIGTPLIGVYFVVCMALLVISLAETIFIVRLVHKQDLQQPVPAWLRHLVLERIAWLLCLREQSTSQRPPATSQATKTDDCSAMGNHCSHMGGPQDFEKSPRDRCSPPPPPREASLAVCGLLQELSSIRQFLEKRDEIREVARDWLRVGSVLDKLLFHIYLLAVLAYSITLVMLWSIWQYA

[9] = AUClast in ICR mouse plasma at 1 mg/kg, iv measured upto 8 hrs by LC-MS/MS analysis; type: ADME, organism-based; parameters: route intravenous, dose 1 mg/kg, time <=8; in short: as §1
[10] = molecular target: T3, 5-hydroxytryptamine receptor 1A (Homo sapiens, UniProt P08908); assay: Binding affinity to 5-HT1AR (unknown origin); in short: as §2
T3 sequence (P08908 whole entry): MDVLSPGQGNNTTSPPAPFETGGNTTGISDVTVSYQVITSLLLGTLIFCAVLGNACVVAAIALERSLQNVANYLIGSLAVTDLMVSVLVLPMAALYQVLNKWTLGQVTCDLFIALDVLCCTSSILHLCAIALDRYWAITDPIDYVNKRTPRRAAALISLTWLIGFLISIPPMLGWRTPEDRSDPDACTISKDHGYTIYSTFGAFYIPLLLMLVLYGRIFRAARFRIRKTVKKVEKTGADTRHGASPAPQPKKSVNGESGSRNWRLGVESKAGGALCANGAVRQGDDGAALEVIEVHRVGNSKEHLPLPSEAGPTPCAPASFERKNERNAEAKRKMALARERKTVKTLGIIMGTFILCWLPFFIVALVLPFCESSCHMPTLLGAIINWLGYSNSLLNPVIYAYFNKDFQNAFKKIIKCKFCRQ

[11] = Bioavailability in ICR mouse plasma at 10 mg/kg, ip measured upto 8 hrs by LC-MS/MS analysis; type: ADME, organism-based; in short: as §1
[12] = molecular target: T1, 5-hydroxytryptamine receptor 7; assay: Agonist activity at 5-HT7R (unknown origin) transfected in HEK293 cells expressing tTA-dependent luciferase reporter and beta arrestin 2-TEV fusion gene assessed as beta arrestin recruitment incubated for 22 hrs by Tango assay; type: functional, cell-based; settings: hek293
Mus musculus = assay: Effect on shank3-/- mouse model of autism spectrum disorder assessed as time taken for duration of self grooming at 5 mg/kg, ip after 30 mins under 40 lux lighting (reference value: 224 +/- 47.4 sec); type: functional; settings: 0.5 h
[13] = molecular target: T4, 5-hydroxytryptamine receptor 2C (Homo sapiens, UniProt P28335); assay: Binding affinity to 5-HT2CR (unknown origin); in short: as §2
T4 sequence (P28335 whole entry): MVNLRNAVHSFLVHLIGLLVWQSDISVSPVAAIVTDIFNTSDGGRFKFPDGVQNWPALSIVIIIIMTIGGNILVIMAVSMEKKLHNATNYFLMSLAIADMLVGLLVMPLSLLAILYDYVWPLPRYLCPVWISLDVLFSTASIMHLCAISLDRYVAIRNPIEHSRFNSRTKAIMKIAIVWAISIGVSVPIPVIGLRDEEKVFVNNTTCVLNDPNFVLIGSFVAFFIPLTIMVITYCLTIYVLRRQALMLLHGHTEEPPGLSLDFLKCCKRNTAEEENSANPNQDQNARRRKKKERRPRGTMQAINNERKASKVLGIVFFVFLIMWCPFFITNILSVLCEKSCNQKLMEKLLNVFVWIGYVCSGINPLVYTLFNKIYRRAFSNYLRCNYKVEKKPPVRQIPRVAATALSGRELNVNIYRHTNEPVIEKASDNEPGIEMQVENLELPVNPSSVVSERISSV

CCNCCc1ccc(Cl)c(-c2ccccc2OC)c1.Cl
MRT inf [1]: 1.3 h
Vd [2]: 19.5 L/kg
Ki [3]: 2.8 nM
half-life [4]: 1 h
Cmax [5]: 348 ng/mL
EC50 [6]: 180 nM
Ki [7]: 580 nM
Ki [8]: > 10000 nM
AUC(0-t) at 8 h [9]: 32.9 ng·h/mL
Ki [10]: 52 nM
bioavailability [11]: 134%
EC50 [12]: Not Active
Time (Mus musculus): 553 s
Ki [13]: > 10000 nM
